The list is not random: actives were taken first. Their share in the collection is about 0.99%.
FN deposit inh: fibronectin deposition inhibition | AH1F fibroblasts, Alexa488-fibronectin deposition fluorescence, overnight | inhibition, % at 12.6 µM | 0.086% of 350,000 active | AID 743247;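 active means mean inhibition across replicates of 30% or more, regardless of how many single replicates reach that level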;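 further: positive control wells lacked labelled fibronectin entirely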
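material = AH1F fibroblast monolayer depositing Alexa488-labelled fibronectin into matrix | amount = 10000 AH1F cells/well | buffer or medium = DMEM plus 2% serum, read in PBS | incubation = 1 h cell adhesion before compound, then overnight fibronectin incubation | detection = fluorescence at 485 nm excitation, 525 nm emission | evaluation = percent inhibition as loss of matrix-bound fibronectin fluorescence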
NPR2 activator: GC-B (human) receptor activation; HEK293-GC-B cells, CNP EC30, cGMP TR-FRET; 0% at EC30 CNP, 100% saturating CNP; activation, % at 10 µM; 0.11% of 370,000 active; AID 1920062;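 active means activation at 10 µM reaching about 35% in either raw or pattern-adjusted values, limit read from the data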
CaV13 ICDI inh: Disruptors of the CACNA1D IQ motif to Ca2+-dependent inactivation inhibitor domain association, primary screening, Förster resonance energy transfer in intact living …; HEK cells, CFP/YFP FRET ICDI-IQ, plate reader, 10 min; percent FRET-ratio fall versus neutral wells; inhibition, % at 12.3 µM; 0.098% of 340,000 active; AID 743397;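 active means mean replicate inhibition of at least 30% and at least 1% of replicates passing that level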;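 further: 0% = median of the neutral control wells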
NPR1 activator: GC-A (human) enzyme activation; P16066; HEK293 GC-A cells, cGMP TR-FRET, EC30 ANP; 0% at EC30 ANP, 100% saturating ANP; activation, % at 10 µM; 0.14% of 370,000 active; in the data active means activation above about 40%
Target sequence (P16066 whole entry, looked up): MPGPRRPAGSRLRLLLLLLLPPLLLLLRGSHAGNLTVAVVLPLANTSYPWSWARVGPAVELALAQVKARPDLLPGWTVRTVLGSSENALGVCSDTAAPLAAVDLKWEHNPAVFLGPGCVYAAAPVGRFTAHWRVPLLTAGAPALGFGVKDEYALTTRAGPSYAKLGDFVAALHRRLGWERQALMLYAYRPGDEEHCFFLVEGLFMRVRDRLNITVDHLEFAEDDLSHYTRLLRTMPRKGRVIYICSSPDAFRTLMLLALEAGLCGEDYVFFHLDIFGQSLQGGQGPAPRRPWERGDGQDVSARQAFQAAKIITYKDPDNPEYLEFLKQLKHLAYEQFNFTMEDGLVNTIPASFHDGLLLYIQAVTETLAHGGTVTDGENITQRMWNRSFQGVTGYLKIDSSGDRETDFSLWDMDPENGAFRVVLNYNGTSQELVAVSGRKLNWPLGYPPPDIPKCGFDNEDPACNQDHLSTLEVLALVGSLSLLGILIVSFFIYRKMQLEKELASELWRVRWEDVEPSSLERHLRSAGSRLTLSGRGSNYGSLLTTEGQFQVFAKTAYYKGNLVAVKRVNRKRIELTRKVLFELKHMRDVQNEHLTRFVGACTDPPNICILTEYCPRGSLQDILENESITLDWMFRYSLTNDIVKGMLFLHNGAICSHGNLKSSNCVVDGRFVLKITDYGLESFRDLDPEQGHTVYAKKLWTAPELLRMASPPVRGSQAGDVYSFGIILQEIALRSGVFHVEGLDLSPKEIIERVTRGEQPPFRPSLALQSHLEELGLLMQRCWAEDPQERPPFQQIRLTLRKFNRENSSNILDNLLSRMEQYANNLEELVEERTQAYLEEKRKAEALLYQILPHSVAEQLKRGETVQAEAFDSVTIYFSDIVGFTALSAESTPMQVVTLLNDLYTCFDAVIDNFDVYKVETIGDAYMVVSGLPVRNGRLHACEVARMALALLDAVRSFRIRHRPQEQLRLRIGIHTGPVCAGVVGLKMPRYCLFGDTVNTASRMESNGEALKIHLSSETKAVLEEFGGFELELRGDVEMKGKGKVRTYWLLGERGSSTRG
CASP6 VEID inh: inhibitors of human caspase-6 | P55212 | 0.53% of 350,000 active | purified caspase-6, Z-VEID-R110 cleavage fluorescence | inhibition, % at 12.5 µM;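 active means mean inhibition across replicates at least about 35%, with every replicate also reaching that limit, limit read from the data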;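 further: 0% = median of neutral control wells and 100% = no fluorescence left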
NSD2 inh: NSD2 (human) methyltransferase inhibition; O96028; NSD2 peptide methylation, AlphaScreen, 120 min; inhibition, % at 12.5 µM; 0.54% of 310,000 active; AID 743445; in the data active means inhibition above about 50%
* hit, by the source's call; . = no result given; + = active, no number.

SMILES | FN deposit inh | NPR2 activator | CaV13 ICDI inh | NPR1 activator | CASP6 VEID inh | NSD2 inh
COCC#Cc1ccc2c(c1)O[C@@H](CN(C)Cc1ccc3c(c1)OCO3)[C@H](C)CN([C@H](C)CO)S2(=O)=O | . | . | . | . | 1 | .
C[C@H]1CN([C@@H](C)CO)C(=O)c2cccc(NC(=O)C3CC3)c2O[C@@H]1CN(C)Cc1ccncc1 | . | . | . | . | 1 | .
CC(C)OCCCN(C)C1CCN(S(=O)(=O)c2ccc(-c3cc(C(F)(F)F)on3)s2)CC1 | . | . | . | . | . | 0
C[C@@H]1CN([C@@H](C)CO)C(=O)c2cccc(NS(=O)(=O)c3ccccc3)c2O[C@@H]1CN(C)C(=O)Nc1cccc2ccccc12 | . | . | . | . | 4 | .
CCN1CCN(C(=O)c2ccc(CS(=O)(=O)Cc3ccccc3Cl)o2)CC1 | -4 | 4 | -5 | 3 | 63* | 5
C/C=C/C(=O)N1CC2(CC(c3cccc(NC(=O)CC)c3)=NO2)C[C@H]1C(N)=O (stereo partly specified) | 7 | 5 | -8 | 2 | . | .
Cc1ccccc1NC(=O)CN1C(=O)S/C(=C\c2ccc(-c3cc(C(=O)O)ccc3C)o2)C1=O | -8 | -6 | -17 | -5 | 0 | 14
C[C@H]1CN([C@@H](C)CO)C(=O)CCCn2nncc2CO[C@@H]1CN(C)C(=O)Nc1cccc(C(F)(F)F)c1 | 0 | . | . | . | 0 | .
COc1ccccc1NC(=O)c1ccccc1S(=O)(=O)c1ccccc1[N+](=O)[O-] | 3 | -3 | -16 | 0 | 0 | 3
Cc1[nH][nH]c(=O)c1C(c1c(C)[nH][nH]c1=O)c1cn(Cc2ccc(F)cc2)c2ccccc12 | . | . | . | . | . | 88*
CN(c1ccccc1)S(=O)(=O)c1cccc(C(=O)OCC(=O)Nc2ccc(C(N)=O)cc2)c1 | 3 | -3 | -5 | 0 | 40* | 6
O=C(CCN1CCN(c2ccc([N+](=O)[O-])cc2)CC1)c1ccc(Cl)cc1 | -1 | -9 | -2 | 63* | 1 | 13
COc1cccc(CN(C)C[C@@H]2OCc3ccccc3-c3c(n(C)c4ccccc34)C(=O)N([C@@H](C)CO)C[C@@H]2C)c1 | 1 | . | . | . | 1 | .
COc1ccccc1C#Cc1ccc2c(c1)O[C@@H](CN(C)C)[C@@H](C)CN([C@@H](C)CO)S2(=O)=O | 18 | . | . | . | 48* | .
Cc1ccc(N2CCN(/N=C/c3c(C)nn(-c4ccccc4)c3Cl)CC2)cc1 | 2 | 0 | -18 | 3 | 45* | 1
C=CCn1c(=O)c2c3c(sc2n2c(Nc4ccc(OC)cc4)nnc12)CCCC3 | -5 | 54* | -3 | 48* | . | 0
CC(C)(C)c1ccc(-n2nc(C#N)c(Cl)cc2=O)cc1 | 30* | 74* | -4 | 69* | 2 | 24
O=C1Cc2ccccc2C(=O)N1Cc1cccc(Cl)c1 | -3 | -2 | -19 | 1 | 68* | 1
Cc1ccc(C(=O)O)cc1-c1ccc(/C=C2\SC(=O)N(CC(=O)Nc3ccccc3)C2=O)o1 | 2 | -1 | -4 | -5 | 35* | 19
CC(C)c1ccc(-c2nnc(SCC(=O)NC3CC3)n2C)cc1 | . | -14 | . | 0 | 53* | -2
COCCCN1CC(=O)N2C(c3cccc(C)c3)c3[nH]c4ccccc4c3C[C@H]2C1=O (stereo partly specified) | -3 | 11 | -2 | 4 | 2 | 0
Cc1ccc(S(=O)(=O)N2CC[C@H]3[C@H](CO)Nc4ccc(-c5cccc(C(=O)N(C)C)c5)cc4[C@H]32)cc1 | 31* | . | . | . | -2 | .
CCCC(O)C#Cc1cnc2c(c1)C(=O)N([C@H](C)CO)C[C@H](C)[C@H](CN(C)Cc1cccc(C)c1)O2 (stereo partly specified) | -10 | . | . | . | -2 | .
C[C@@H]1CCCCO[C@H](CN(C)C(=O)c2ccccc2)[C@@H](C)CN([C@@H](C)CO)C(=O)c2cc(NS(=O)(=O)c3ccccc3)ccc2O1 | -9 | . | . | . | 0 | .
CCOC(=O)CCSc1nc(-c2ccc3c(c2)OCO3)cc(C(F)(F)F)c1C#N | . | 22 | -7 | 42* | 3 | 0
SMILES | FN deposit inh | NPR2 activator | CaV13 ICDI inh | NPR1 activator | CASP6 VEID inh | NSD2 inh
O=C(NCc1ccc(F)cc1)[C@@H]1[C@@H](CO)[C@@H]2Cn3c(ccc(-c4cccnc4)c3=O)[C@H]1N2 | . | . | . | . | 2 | .
CCOC(=O)C1CCN(C2=C(NS(=O)(=O)c3ccc(Cl)cc3)C(=O)c3ccccc3C2=O)CC1 | 5 | -1 | -6 | 3 | 0 | 67*
CC1OC(Nc2ccc(N=Nc3ccccc3)cc2)C(O)C(O)C1O (stereo unspecified) | -7 | -1 | 7 | 10 | 2 | .
CCCCc1ccc(NC(=O)CSc2nc(=O)n(CCN(C)C)c3c2CCC3)cc1 | -23 | -2 | -5 | 1 | -16 | -2
C[C@@H]1CN([C@@H](C)CO)S(=O)(=O)c2ccc(Br)cc2O[C@H]1CN(C)CC1CCOCC1 | -12 | . | . | . | . | .
O=C(Nc1nccs1)[C@@H]1[C@@H](CO)[C@@H]2Cn3c(cccc3=O)[C@H]1N2C(=O)C1CC1 | -6 | . | . | . | 3 | .
C[C@H]1CN([C@@H](C)CO)C(=O)Cc2cc(NC(=O)Cn3cnnn3)ccc2O[C@@H]1CN(C)Cc1ccc2c(c1)OCO2 | . | . | . | . | 0 | .
CC(=O)NC(c1ccc(C(C)C)cc1)c1c(O)ccc2ccccc12 (stereo unspecified) | -16 | -7 | -5 | 47* | -4 | -1
COc1ccc(-c2ccc3c(N)c(C(=O)c4cccc(OC)c4)sc3n2)cc1 | . | 2 | -12 | -5 | . | -1
Cc1ccc(NC2=CC(=O)C(=O)c3ccccc32)c(C)c1 | -12 | -5 | -6 | -2 | 19 | 3
Cc1cccc(Nc2nc3c(S(=O)(=O)c4ccccc4)nnn3c3ccccc23)c1 | 2 | 42* | -15 | 36 | -3 | -1
COc1ccc(NS(=O)(=O)c2cc(NC(=O)[C@H](C)NC(N)=O)ccc2N2CCCC2)cc1 | 1 | 0 | -7 | -1 | 44* | 3
Cc1cc2oc(=O)cc(-c3cc4ccccc4o3)c2cc1O | -9 | 0 | -16 | 5 | 4 | 8
COc1cc(C(=O)OCC(C)=O)cc(NC(=O)c2ccco2)c1OC | -10 | 1 | 179* | 4 | 4 | -3
C[C@H](CO)N1C[C@H](C)[C@@H](CN(C)CC2CCCC2)Oc2ncc(Br)cc2C1=O | . | . | . | . | -1 | .
COc1ccc(NC(=O)N(C)C[C@@H]2OCCCC[C@H](C)Oc3ccc(NS(=O)(=O)c4ccccc4)cc3C(=O)N([C@H](C)CO)C[C@H]2C)cc1 | 0 | . | . | . | 0 | .
N=C1/C(=C/c2ccc(-c3cccc(C(=O)O)c3)o2)C(=O)N=C2SC(CC(=O)N3CCOCC3)=NN12 | 5 | 0 | -3 | 1 | 31 | 84*
CC1(C)COC(/C=C/c2cccc([N+](=O)[O-])c2)=N1 | 4 | -1 | 15 | 2 | 46* | -4
COc1ccc2c3c(n(C)c2c1)[C@H](CO)N(C(=O)Nc1cccc(F)c1)CC31CN(C)C1 | . | . | . | . | -4 | .
NC(=S)N=Nc1c(O)cc(O)c2[nH]c(=O)ccc12 | -9 | -8 | -6 | -3 | 93* | .
CCN(c1ccccc1)c1cc2ccccc2c(=O)[nH]1 | -4 | -3 | -1 | -11 | 65* | 41
COc1cccc(NC(=O)CN(c2cccc(C(F)(F)F)c2)S(C)(=O)=O)c1 | 11 | -11 | -4 | -10 | . | -2
Cn1cc([N+](=O)[O-])c(C(=O)Nc2nc(-c3ccc(Cl)cc3)cs2)n1 | . | -2 | . | 60* | . | .
Cn1c(CNc2nc3ccccc3n2C)nc2ccccc21 | -9 | 8 | -5 | 0 | . | 1

Screening results from PubChem.
